Results as given in ChEMBL document CHEMBL4316601, “Esterase-Sensitive and pH-Controlled Carbon Monoxide Prodrugs for Treating Systemic Inflammation” (J Med Chem, 2019).
One block for each compound: values may come before it. Active and inactive are the calls of the source. The rule behind the calls is not given here.

Assays:
[1] = Drug metabolism in PBS buffer assessed as half life for carbon monoxide release at pH 7 by HPLC analysis
[2] = Drug metabolism in pH 7.4 PBS assessed as CO bounded myoglobin formation by measuring maximal absorption peak of deoxy-Mb incubated for 2 hrs by UV-vis absorption spectroscopy based myoglobin-CO assay
[3] = Drug metabolism in pH 7.4 PBS assessed as 3',6'-dimethyl-[1,1':2',1''-terphenyl]-4'-carbaldehyde fromation by HPLC
[4] = target: T1, Liver carboxylesterase (Sus scrofa, UniProt Q29550); assay: Drug metabolism in PBS buffer assessed as porcine liver esterase-mediated (1S,4S)-1,4-Dimethyl-7-oxo-5,6-diphenyl-3-(phenylsulfonyl)bicyclo[2.2.1]hept-5-ene-2-carbaldehyde formation at pH 7 at 20 uM incubated for 48 hrs by HPLC analysis; format: ADME; details: pig, isolated protein, pH 7, 48 h
T1 sequence (Q29550 whole entry): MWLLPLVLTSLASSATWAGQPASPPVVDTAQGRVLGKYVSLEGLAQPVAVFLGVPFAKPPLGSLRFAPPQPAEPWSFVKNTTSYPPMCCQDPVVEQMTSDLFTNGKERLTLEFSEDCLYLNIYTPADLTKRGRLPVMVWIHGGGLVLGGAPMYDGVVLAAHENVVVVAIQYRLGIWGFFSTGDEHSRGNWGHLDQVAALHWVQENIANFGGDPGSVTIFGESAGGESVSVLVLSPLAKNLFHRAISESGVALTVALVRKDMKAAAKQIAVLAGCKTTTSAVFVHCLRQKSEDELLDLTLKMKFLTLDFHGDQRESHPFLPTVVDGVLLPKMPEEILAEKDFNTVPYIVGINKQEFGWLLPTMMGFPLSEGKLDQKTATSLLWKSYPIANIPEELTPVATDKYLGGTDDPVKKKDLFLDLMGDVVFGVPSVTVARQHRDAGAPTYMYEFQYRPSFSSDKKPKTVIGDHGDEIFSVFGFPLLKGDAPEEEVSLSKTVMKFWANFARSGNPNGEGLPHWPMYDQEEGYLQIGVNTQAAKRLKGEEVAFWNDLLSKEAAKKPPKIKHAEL

[5] = Drug metabolism in mouse serum assessed as esterase-mediated (1S,4S)-1,4-Dimethyl-7-oxo-5,6-diphenyl-3-(phenylsulfonyl)bicyclo[2.2.1]hept-5-ene-2-carbaldehyde metabolite formation by measuring half life by HPLC analysis; format: ADME, cell-free
Outline: (§1)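 The prodrug was incubated in mouse, rat, rabbit or human serum. HPLC followed esterase-mediated hydrolysis to the bicyclic intermediate, giving a half-life, and the subsequent beta-elimination was followed for up to 20 h.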

[6] = Drug metabolism in rat serum assessed as esterase-mediated (1S,4S)-1,4-Dimethyl-7-oxo-5,6-diphenyl-3-(phenylsulfonyl)bicyclo[2.2.1]hept-5-ene-2-carbaldehyde metabolite formation by measuring half life by HPLC analysis; format: ADME, cell-free; outline: as §1
[7] = Drug metabolism in rabbit serum assessed as esterase-mediated (1S,4S)-1,4-Dimethyl-7-oxo-5,6-diphenyl-3-(phenylsulfonyl)bicyclo[2.2.1]hept-5-ene-2-carbaldehyde metabolite formation by measuring half life by HPLC analysis; format: ADME, cell-free, Oryctolagus cuniculus; outline: as §1
[8] = Drug metabolism in human serum assessed as esterase-mediated (1S,4S)-1,4-Dimethyl-7-oxo-5,6-diphenyl-3-(phenylsulfonyl)bicyclo[2.2.1]hept-5-ene-2-carbaldehyde metabolite formation by measuring half life by HPLC analysis; format: ADME, cell-free; outline: as §1
[9] = Drug metabolism in mouse RAW264.7 cells assessed as carbon monoxide release at 50 uM after 5 hrs by COP1-based fluorescence assay; format: ADME, cell-based; details: raw264.7, 5 h
[10] = system: RAW264.7; assay: Antiinflammatory activity in mouse RAW264.7 cells assessed as reduction in LPS-induced TNFalpha secretion preincubated for 4 hrs followed by LPS addition and measured after 1 hr by ELISA; format: functional, cell-based
[11] = system: Mus musculus; assay: Antiinflammatory activity in LPS-stimulated ip dosed C57BL/6 mouse assessed as inhibition of LPS-induced serum TNFalpha levels pretreated for 30 mins followed by LPS addition and measured after 6 hrs by ELISA; format: functional, organism-based
[12] = system: Mus musculus; assay: Hepatoprotective activity in LPS-stimulated ip dosed C57BL/6 mouse assessed as reduction in LPS-induced AST levels pretreated for 30 mins followed by LPS addition and measured after 6 hrs; format: functional, organism-based
[13] = system: Mus musculus; assay: Hepatoprotective activity in LPS-stimulated ip dosed C57BL/6 mouse assessed as reduction in LPS-induced ALT levels pretreated for 30 mins followed by LPS addition and measured after 6 hrs; format: functional, organism-based
[14] = system: Mus musculus; assay: Hepato-protective activity in LPS-stimulated C57BL/6 mouse assessed as reduction in LPS-induced liver injury at 10 mg/kg, ip pretreated for 30 mins followed by LPS addition and measured after 6 hrs by hematoxylin and eosin staining based assay; format: functional, organism-based
[15] = target: T1, Liver carboxylesterase; assay: Drug metabolism in PBS buffer assessed as porcine liver esterase-mediated carbon monoxide release at pH 7 at 20 uM incubated for 48 hrs by HPLC analysis; format: ADME; details: pig, isolated protein, pH 7, 48 h
Outline: (§2)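 Prodrug at a starting concentration of 20 was incubated with porcine liver esterase (3 U/mL) in PBS containing 5% DMSO at 37 °C. CO release was followed by HPLC as formation of the beta-elimination product.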

[16] = Drug metabolism in PBS buffer assessed as (1S,4S)-1,4-Dimethyl-7-oxo-5,6-diphenyl-3-(phenylsulfonyl)bicyclo[2.2.1]hept-5-ene-2-carbaldehyde formation at pH 7 at 20 uM in absence of porcine liver esterase after 6 hrs by HPLC analysis
Outline: (§3)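 The prodrug was incubated without porcine liver esterase for up to 6 h, in either PBS (pH 7) or simulated gastric fluid (pH ~1). HPLC monitored hydrolysis to the acetal-cleaved bicyclic intermediate.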

[17] = Drug metabolism in pH 1 SGF assessed as (1S,4S)-1,4-Dimethyl-7-oxo-5,6-diphenyl-3-(phenylsulfonyl)bicyclo[2.2.1]hept-5-ene-2-carbaldehyde formation at 20 uM in absence of porcine liver esterase after 6 hrs by HPLC analysis; outline: as §3
[18] = target: T1, Liver carboxylesterase; assay: Drug metabolism in pH 1 SGF assessed as porcine liver esterase-mediated (1S,4S)-1,4-Dimethyl-7-oxo-5,6-diphenyl-3-(phenylsulfonyl)bicyclo[2.2.1]hept-5-ene-2-carbaldehyde formation at 20 uM after 2 mins by HPLC analysis; format: ADME; details: pig, isolated protein, pH 1, 2 min
Outline: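 The prodrug was incubated in simulated gastric fluid (pH ~1) containing porcine liver esterase at 37 °C. HPLC tracked formation of the hydrolysed bicyclic intermediate and of the beta-elimination product for up to 7 h.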

[19] = system: RAW264.7; assay: Cytotoxicity against mouse RAW264.7 cells assessed as reduction in cell viability at 50 uM uM incubated for 5 hrs by WST8 assay; format: cell-based; details: raw264.7, 5 h
[20] = target: T1, Liver carboxylesterase; assay: Drug metabolism in PBS buffer assessed as porcine liver esterase-mediated (1S,4S)-1,4-Dimethyl-7-oxo-5,6-diphenyl-3-(phenylsulfonyl)bicyclo[2.2.1]hept-5-ene-2-carbaldehyde formation at pH 7 at 20 uM after 36 hrs by HPLC analysis; details: pig, pH 7, 36 h
[21] = target: T1, Liver carboxylesterase; assay: Drug metabolism in PBS buffer assessed as porcine liver esterase-mediated 3',6'-dimethyl-[1,1':2',1''-terphenyl]-4'-carbaldehyde formation at pH 7 at 20 uM after 36 hrs by HPLC analysis; details: pig, pH 7, 36 h; outline: as §2
[22] = target: T1, Liver carboxylesterase; assay: Drug metabolism in PBS buffer assessed as porcine liver esterase-mediated carbon monoxide release at pH 7 at 20 uM after 36 hrs by HPLC analysis; format: ADME; details: pig, isolated protein, pH 7, 36 h; outline: as §2
[23] = system: RAW264.7; assay: Cytotoxicity against mouse RAW264.7 cells assessed as reduction in cell viability at 200 uM by WST8 assay; format: cell-based; details: raw264.7, 200 µM
[24] = system: RAW264.7; assay: Antiinflammatory activity in mouse RAW264.7 cells assessed as reduction in LPS-induced TNFalpha secretion at 12.5 to 100 uM preincubated for 4 hrs followed by LPS addition and measured after 1 hr by ELISA; format: functional, cell-based
[25] = system: Mus musculus; assay: Antiinflammatory activity in LPS-stimulated C57BL/6 mouse assessed as inhibition of LPS-induced serum TNFalpha levels at 10 mg/kg, ip pretreated for 30 mins followed by LPS addition and measured after 6 hrs by ELISA; format: functional, organism-based
[26] = system: Mus musculus; assay: Hepatoprotective activity in LPS-stimulated C57BL/6 mouse assessed as reduction in LPS-induced AST levels at 10 mg/kg, ip pretreated for 30 mins followed by LPS addition and measured after 6 hrs; format: functional, organism-based
[27] = system: Mus musculus; assay: Hepatoprotective activity in LPS-stimulated C57BL/6 mouse assessed as reduction in LPS-induced ALT levels at 10 mg/kg, ip pretreated for 30 mins followed by LPS addition and measured after 6 hrs; format: functional, organism-based

SMILES: C[C@@]12C(=O)[C@](C)(C(c3ccccc3)=C1c1ccccc1)[C@@H](S(=O)(=O)c1ccccc1)[C@H]2C=O
T1/2 [1]: 30 min
Drug metabolism [2]: Metabolite detected
Drug metabolism [3]: Metabolite detected

Drug metabolism [4]: Metabolite_Detected
SMILES: CCCC(=O)OC(OC(=O)CCC)[C@@H]1[C@H](S(=O)(=O)c2ccccc2)[C@]2(C)C(=O)[C@]1(C)C(c1ccccc1)=C2c1ccccc1

Drug metabolism [4]: Metabolite_Detected
t1/2 [5]: 3 min
t1/2 [6]: 10 min
t1/2 [7]: 30 min
t1/2 [8]: 14 h
Drug metabolism [9]: Metabolite_Detected
t1/2 [15]: 0.5 to 8 h
Drug metabolism [16]: Metabolite not detected
Drug metabolism [17]: Metabolite not detected
Drug metabolism [18]: Metabolite_Detected
SMILES: CC(=O)OC(OC(C)=O)[C@@H]1[C@H](S(=O)(=O)c2ccccc2)[C@]2(C)C(=O)[C@]1(C)C(c1ccccc1)=C2c1ccccc1
inhibition [10]: Dose-dependent effect
Activity [11]: Dose-dependent effect
Activity [12]: Dose-dependent effect
Activity [13]: Dose-dependent effect
Activity [14]: Active
Activity [19]: Non-Toxic

Drug metabolism [20]: Metabolite_Notdetected
Drug metabolism [21]: Metabolite_Notdetected
Drug metabolism [22]: Metabolite_Notdetected
SMILES: CC(C)(C)C(=O)OC(OC(=O)C(C)(C)C)[C@@H]1[C@H](S(=O)(=O)c2ccccc2)[C@]2(C)C(=O)[C@]1(C)C(c1ccccc1)=C2c1ccccc1

SMILES: Cc1cc(C=O)c(C)c(-c2ccccc2)c1-c1ccccc1
Activity [23]: Non-Toxic
inhibition [24]: inactive
Activity [14]: inactive
Activity [25]: inactive
Activity [26]: inactive
Activity [27]: inactive

Drug metabolism [4]: Metabolite_Detected
SMILES: C[C@@]12C(=O)[C@](C)(C(c3ccccc3)=C1c1ccccc1)[C@@H](S(=O)(=O)c1ccccc1)[C@H]2C(OC(=O)C1CC1)OC(=O)C1CC1
